The source made the active and inactive calls. No cut-off for these calls is given here.

The record followed here is ChEMBL document CHEMBL3351811, “Synthesis of heteroaryl/aryl kojic acid conjugates as stimulators of glucose uptake by GLUT4 translocation” (Eur J Med Chem, 2014).

Holding throughout (format): cell-based
One series deals with L6. The series can be described thus: Toxicity in rat L6 cells expressing myc-tagged rat GLUT4 assessed as inhibition of glucose uptake at 10 uM incubated for 16 hrs by scintillation counting based 2-[3H]DG uptake assay. The conditions noted are these: l6, 16 h. Put shortly: (§1)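 Differentiated L6-GLUT4myc myotubes (2% FBS, 6–7 days after seeding) exposed to compound for 16 h; insulin 100 nM as positive control. Uptake measured 5 min at room temperature in HEPES-buffered saline with 10 µM 2-DG (0.5 µCi/ml 2-[3H]DG), then lysis and scintillation counting. Cytochalasin B (25 µM) background subtracted. Duplicates normalized to total protein; percent stimulation versus control cells.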

The target of series [1] is T1, Solute carrier family 2, facilitated glucose transporter member 4 (Rattus norvegicus) (UniProt P19357).
T1 sequence (whole entry): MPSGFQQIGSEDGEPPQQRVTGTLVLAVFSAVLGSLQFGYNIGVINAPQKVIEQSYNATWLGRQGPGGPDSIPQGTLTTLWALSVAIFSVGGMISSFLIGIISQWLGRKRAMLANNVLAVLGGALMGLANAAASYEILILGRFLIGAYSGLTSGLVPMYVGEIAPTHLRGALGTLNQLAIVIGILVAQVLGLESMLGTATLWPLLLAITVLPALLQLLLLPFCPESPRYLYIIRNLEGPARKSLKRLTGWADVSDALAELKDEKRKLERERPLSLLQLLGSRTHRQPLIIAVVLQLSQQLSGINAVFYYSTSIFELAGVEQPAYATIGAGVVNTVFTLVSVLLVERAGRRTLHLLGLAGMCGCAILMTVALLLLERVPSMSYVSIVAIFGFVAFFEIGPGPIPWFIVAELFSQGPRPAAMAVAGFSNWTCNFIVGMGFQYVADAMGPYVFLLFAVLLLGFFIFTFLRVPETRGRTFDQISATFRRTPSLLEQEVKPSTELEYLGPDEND
Kind of series: Stimulation of rat GLUT4-mediated glucose uptake in rat L6 cells expressing myc-tagged GLUT4 at 10 uM incubated for 16 hrs by scintillation counting based 2-[3H]DG uptake assay. Put shortly: as §1

Series [2] has as its target T1, Solute carrier family 2, facilitated glucose transporter member 4 (Rattus norvegicus). The series can be described thus: Stimulation of rat GLUT4-mediated glucose uptake in rat L6 cells expressing myc-tagged GLUT4 at 10 uM incubated for 16 hrs in presence of 1 uM PI3K inhibitor wortmannin by scintillation counting based 2-[3H]DG uptake assay. Put shortly:
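Differentiated L6-GLUT4myc myotubes treated with compound at 10 µM, with wortmannin (1 µM) present for the final hour. Uptake then measured 5 min at room temperature in HEPES-buffered saline with 10 µM 2-DG (0.5 µCi/ml 2-[3H]DG), followed by lysis and scintillation counting. Cytochalasin B (25 µM) nonspecific uptake subtracted; duplicates normalized to protein, expressed versus control.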

For series [3] the target is unchanged. The series can be described thus: Induction of rat GLUT4 translocation in rat L6 cells expressing myc-tagged GLUT4 incubated for 3 hrs by antibody-coupled colourimetric assay. Put shortly: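 L6-GLUT4myc myotubes, non-permeabilized, treated 3 h with vehicle (DMSO), insulin 100 nM or compound at 5, 10, 25 µM. Fixed in 3% paraformaldehyde 30 min, glycine-quenched, milk-blocked, then anti-myc 1.0 µg/ml 1 h. HRP secondary with o-phenylenediamine read-out at OD 492 nm. Triplicates, three independent experiments; expressed as fold over unstimulated cells.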

For series [4] the target is unchanged. The series can be described thus: Stimulation of rat GLUT4-mediated glucose uptake in rat L6 cells expressing myc-tagged GLUT4 incubated for 16 hrs by scintillation counting based 2-[3H]DG uptake assay. Put shortly: as §1

Consider `O=c1cc(CO)oc(C(c2ccc(F)cc2)c2c[nH]c3ccccc23)c1O` (stereo not given), for which the Activity result in the series on L6 is “Toxic”. The result in series [1] was inactive.

Take `O=c1cc(CO)oc(C(c2ccc3ccccc3c2)c2c[nH]c3ccccc23)c1O` (stereo not given): the Activity entry in the series with L6 is “Toxic”. Also, the result in series [1] was inactive.

Turning to `O=c1cc(CO)oc(C(c2ccccc2)c2cn(Cc3ccccc3)c3ccccc23)c1O` (stereo not given), the Activity entry in the series with L6 is reported as “Toxic”. The result in series [1] was inactive.

With `COc1ccc(C(c2oc(CO)cc(=O)c2O)c2c[nH]c3ccccc23)cc1` (stereo not given), the Activity result in the series with L6 is listed as “Toxic”. In addition, in series [1], the outcome was inactive.

As to `CCCCCCCCC(c1oc(CO)cc(=O)c1O)c1c[nH]c2ccccc12` (stereo not given), the result in series [1] was inactive.

Consider `O=c1cc(CO)oc(C(c2ccccc2)c2csc3ccccc23)c1O` (stereo not given), for which the result in series [1] was inactive.

For the compound `O=c1cc(CO)oc(C(c2ccccc2)c2c(-c3ccccc3)[nH]c3ccccc23)c1O` (stereo not given), in the series with L6, the Activity result is on record as “Toxic”. In addition, in series [1], the outcome was inactive.

For `O=c1cc(CO)oc(C(c2ccccc2)c2ccc(O)cc2)c1O` (stereo not given), the outcome in series [2] was inactive. The Activity result in series [3] was “Dose-dependent effect”. The compound further registered a fold change (FC) in series [1] of 1.34.

As for `COc1ccc(SC(c2ccccc2)c2oc(CO)cc(=O)c2O)cc1` (stereo not given), in series [2], the outcome was inactive. The Activity result in series [3] and in series [4] was “Dose-dependent effect” in each case. For the same compound, in series [1], the fold change (FC) was found to be 1.38.

With `O=c1cc(CO)oc(C(c2ccccc2)c2ccc[nH]2)c1O` (stereo not given), the outcome in series [1] was inactive.

With `COc1ccc(OC)c(C(c2oc(CO)cc(=O)c2O)c2c[nH]c3ccccc23)c1` (stereo not given), the outcome in series [2] was inactive. For the same compound, the Activity entry in series [3] and in series [4] was “Dose-dependent effect” throughout. The same compound displayed a fold change (FC) in series [1] of 1.21.

As for `N#Cc1ccc2[nH]cc(C(c3ccccc3)c3oc(CO)cc(=O)c3O)c2c1` (stereo not given), in series [1], the result was inactive.

For the compound `CCCCC(c1oc(CO)cc(=O)c1O)c1c[nH]c2ccccc12` (stereo not given), the outcome in series [1] was inactive.

As for `COc1cccc(C(c2oc(CO)cc(=O)c2O)c2c[nH]c3ccccc23)c1OC` (stereo not given), the outcome in series [2] was inactive. In addition, the Activity result in series [3] and in series [4] was “Dose-dependent effect” in each case. Also, the fold change (FC) in series [1] is 1.25.

`Cc1ccc(C(c2ccccc2)c2oc(CO)cc(=O)c2O)s1` (stereo not given): the outcome in series [2] was inactive. Also, the Activity result in series [3] is “Dose-dependent effect”. The fold change (FC) in series [1] stood at 1.21.

In the case of `O=c1cc(CO)oc(C(c2ccccc2)c2c[nH]c3ccccc23)c1O` (stereo not given), the Activity entry in the series with L6 is reported as “Toxic”. Moreover, the outcome in series [1] was inactive.

Consider `O=c1cc(CO)oc(C(c2ccc(Cl)cc2)c2c[nH]c3ccccc23)c1O` (stereo not given), for which, in the series on L6, the Activity entry is on record as “Toxic”. Further, the result in series [1] was inactive.

Regarding `CCCCCn1cc(C(c2ccccc2)c2oc(CO)cc(=O)c2O)c2ccccc21` (stereo not given), in the series with L6, the Activity entry is “Toxic”. Further, in series [1], the result was inactive.

Regarding `O=c1cc(CO)oc(C(Sc2ccccc2)c2ccccc2)c1O` (stereo not given), in series [2], the result was inactive. The Activity entry in series [3] and in series [4] was “Dose-dependent effect” in each case. The same compound showed a fold change (FC) in series [1] of 1.33.

Regarding `COc1ccc2[nH]cc(C(c3ccccc3)c3oc(CO)cc(=O)c3O)c2c1` (stereo not given), the outcome in series [2] was inactive. In addition, the Activity entry in series [3] and in series [4] was “Dose-dependent effect” throughout. The same compound had a fold change (FC) in series [1] of 1.25.

`O=c1cc(CO)oc(C(c2ccc(Br)cc2)c2c[nH]c3ccccc23)c1O` (stereo not given): in the series on L6, the Activity entry is listed as “Toxic”. Further, the outcome in series [1] was inactive.

In the case of `Cn1cc(C(c2ccccc2)c2oc(CO)cc(=O)c2O)c2ccccc21` (stereo not given), the outcome in series [1] was inactive.
